# Test system: U2OS
# Assay: Multiplex assay against U2OS
# Assay type: toxicity, cell-based
# Details: human
# Method in brief: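 Four dyes were applied at seeding to live cells: Hoechst33342, BioTracker Green Microtubule Cytoskeleton Dye, MitoTracker Red and Annexin V Alexa Fluor 680. Imaging after compound addition used a CQ1 microscope at 37°C and 5% CO2. CellPathfinder machine-learning gating then sorted cells into Hoechst high-intensity objects or normal cells, normal cells into healthy, pyknosed or fragmented nuclei, and pyknosed cells into mitotic or apoptotic, with tubulin, mitochondrial-mass and membrane-permeability phenotypes given as per cents of healthy-nucleus cells.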
# [1] = 12 h, 1 µM, compound concentration 1 uM, replicate 1
# [2] = 12 h, 1 µM, compound concentration 1 uM, replicate 2
# [3] = 12 h, 10 µM, compound concentration 10 uM, replicate 1
# [4] = 12 h, 10 µM, compound concentration 10 uM, replicate 2
# [5] = 24 h, 1 µM, compound concentration 1 uM, replicate 1
# [6] = 24 h, 1 µM, compound concentration 1 uM, replicate 2
# [7] = 24 h, 10 µM, compound concentration 10 uM, replicate 1
# [8] = 24 h, 10 µM, compound concentration 10 uM, replicate 2
# [9] = 48 h, 1 µM, compound concentration 1 uM, replicate 1
# [10] = 48 h, 1 µM, compound concentration 1 uM, replicate 2
# [11] = 48 h, 10 µM, compound concentration 10 uM, replicate 1
# [12] = 48 h, 10 µM, compound concentration 10 uM, replicate 2
structure (smiles),measurement,setting,value
N#Cc1cnc(Nc2cc(NC[C@H]3CNCCO3)c(C(F)(F)F)cn2)cn1 [SRA-737],Population Apoptotic (%),[1],18%
same,Population Fragmented Nuclei (%),[1],0%
same,Population Healthy Nuclei (%),[1],89%
same,Population Hoechst High Intensity Objects (%),[1],6%
same,Population Membrane Permeable-Phenotype (%),[1],7%
same,Population Mitochondria Different-Phenotype (%),[1],14%
same,Population Mitotic Cells (%),[1],81%
same,Population Normal (%),[1],93%
same,Population Pyknosed Nuclei (%),[1],9%
same,Population Tubulin-Different-Phenotype (%),[1],26%
same,Total Cell Count,[1],249
same,Population Apoptotic (%),[2],16%
same,Population Fragmented Nuclei (%),[2],4%
same,Population Healthy Nuclei (%),[2],90%
same,Population Hoechst High Intensity Objects (%),[2],9%
same,Population Membrane Permeable-Phenotype (%),[2],10%
same,Population Mitochondria Different-Phenotype (%),[2],18%
same,Population Mitotic Cells (%),[2],83%
same,Population Normal (%),[2],90%
same,Population Pyknosed Nuclei (%),[2],4%
same,Population Tubulin-Different-Phenotype (%),[2],30%
same,Total Cell Count,[2],142
same,Population Apoptotic (%),[3],50%
same,Population Fragmented Nuclei (%),[3],5%
same,Population Healthy Nuclei (%),[3],87%
same,Population Hoechst High Intensity Objects (%),[3],4%
same,Population Membrane Permeable-Phenotype (%),[3],11%
same,Population Mitochondria Different-Phenotype (%),[3],9%
same,Population Mitotic Cells (%),[3],50%
same,Population Normal (%),[3],95%
same,Population Pyknosed Nuclei (%),[3],6%
same,Population Tubulin-Different-Phenotype (%),[3],15%
same,Total Cell Count,[3],193
same,Population Apoptotic (%),[4],23%
same,Population Fragmented Nuclei (%),[4],4%
same,Population Healthy Nuclei (%),[4],85%
same,Population Hoechst High Intensity Objects (%),[4],9%
same,Population Membrane Permeable-Phenotype (%),[4],15%
same,Population Mitochondria Different-Phenotype (%),[4],7%
same,Population Mitotic Cells (%),[4],76%
same,Population Normal (%),[4],90%
same,Population Pyknosed Nuclei (%),[4],10%
same,Population Tubulin-Different-Phenotype (%),[4],16%
same,Total Cell Count,[4],143
same,Population Apoptotic (%),[5],5%
same,Population Fragmented Nuclei (%),[5],0%
same,Population Membrane Permeable-Phenotype (%),[5],5%
same,Population Mitochondria Different-Phenotype (%),[5],12%
same,Population Mitotic Cells (%),[5],94%
same,Population Pyknosed Nuclei (%),[5],5%
same,Population Tubulin-Different-Phenotype (%),[5],31%
same,Total Cell Count,[5],330
same,Population Apoptotic (%),[6],0%
same,Population Fragmented Nuclei (%),[6],2%
same,Population Healthy Nuclei (%),[6],93%
same,Population Hoechst High Intensity Objects (%),[6],3%
same,Population Membrane Permeable-Phenotype (%),[6],6%
same,Population Mitochondria Different-Phenotype (%),[6],23%
same,Population Mitotic Cells (%),[6],100%
same,Population Normal (%),[6],96%
same,Population Pyknosed Nuclei (%),[6],4%
same,Population Tubulin-Different-Phenotype (%),[6],38%
same,Total Cell Count,[6],179
same,Population Apoptotic (%),[7],18%
same,Population Fragmented Nuclei (%),[7],4%
same,Population Healthy Nuclei (%),[7],88%
same,Population Hoechst High Intensity Objects (%),[7],4%
same,Population Membrane Permeable-Phenotype (%),[7],8%
same,Population Mitochondria Different-Phenotype (%),[7],10%
same,Population Mitotic Cells (%),[7],81%
same,Population Normal (%),[7],95%
same,Population Pyknosed Nuclei (%),[7],6%
same,Population Tubulin-Different-Phenotype (%),[7],19%
same,Total Cell Count,[7],243
same,Population Apoptotic (%),[8],50%
same,Population Fragmented Nuclei (%),[8],5%
same,Population Healthy Nuclei (%),[8],87%
same,Population Hoechst High Intensity Objects (%),[8],8%
same,Population Mitochondria Different-Phenotype (%),[8],19%
same,Population Mitotic Cells (%),[8],50%
same,Population Normal (%),[8],91%
same,Population Tubulin-Different-Phenotype (%),[8],12%
same,Total Cell Count,[8],168
Cc1nc(Cc2cccc(C(F)(F)F)c2)sc1-c1ccc(C(N)=O)nc1 [TP-024n],Population Apoptotic (%),[1],58%
same,Population Fragmented Nuclei (%),[1],8%
same,Population Healthy Nuclei (%),[1],85%
same,Population Hoechst High Intensity Objects (%),[1],5%
same,Population Membrane Permeable-Phenotype (%),[1],5%
same,Population Mitochondria Different-Phenotype (%),[1],10%
same,Population Mitotic Cells (%),[1],41%
same,Population Normal (%),[1],94%
same,Population Pyknosed Nuclei (%),[1],6%
same,Population Tubulin-Different-Phenotype (%),[1],9%
same,Total Cell Count,[1],159
same,Population Apoptotic (%),[2],50%
same,Population Fragmented Nuclei (%),[2],0%
same,Population Healthy Nuclei (%),[2],94%
same,Population Hoechst High Intensity Objects (%),[2],11%
same,Population Membrane Permeable-Phenotype (%),[2],2%
same,Population Mitochondria Different-Phenotype (%),[2],18%
same,Population Mitotic Cells (%),[2],50%
same,Population Normal (%),[2],88%
same,Population Pyknosed Nuclei (%),[2],5%
same,Population Tubulin-Different-Phenotype (%),[2],16%
same,Total Cell Count,[2],130
same,Population Apoptotic (%),[3],45%
same,Population Healthy Nuclei (%),[3],68%
same,Population Hoechst High Intensity Objects (%),[3],6%
same,Population Membrane Permeable-Phenotype (%),[3],3%
same,Population Mitochondria Different-Phenotype (%),[3],27%
same,Population Mitotic Cells (%),[3],54%
same,Population Normal (%),[3],93%
same,Population Pyknosed Nuclei (%),[3],13%
same,Population Tubulin-Different-Phenotype (%),[3],22%
same,Total Cell Count,[3],186
same,Population Apoptotic (%),[4],66%
same,Population Fragmented Nuclei (%),[4],17%
same,Population Healthy Nuclei (%),[4],67%
same,Population Hoechst High Intensity Objects (%),[4],4%
same,Population Membrane Permeable-Phenotype (%),[4],9%
same,Population Mitochondria Different-Phenotype (%),[4],21%
same,Population Mitotic Cells (%),[4],33%
same,Population Normal (%),[4],95%
same,Population Pyknosed Nuclei (%),[4],14%
same,Population Tubulin-Different-Phenotype (%),[4],11%
same,Total Cell Count,[4],44
same,Population Apoptotic (%),[5],46%
same,Population Fragmented Nuclei (%),[5],6%
same,Population Healthy Nuclei (%),[5],86%
same,Population Hoechst High Intensity Objects (%),[5],4%
same,Population Membrane Permeable-Phenotype (%),[5],3%
same,Population Mitochondria Different-Phenotype (%),[5],8%
same,Population Mitotic Cells (%),[5],53%
same,Population Normal (%),[5],95%
same,Population Pyknosed Nuclei (%),[5],6%
same,Population Tubulin-Different-Phenotype (%),[5],8%
same,Total Cell Count,[5],164
same,Population Apoptotic (%),[6],50%
same,Population Fragmented Nuclei (%),[6],5%
same,Population Healthy Nuclei (%),[6],91%
same,Population Hoechst High Intensity Objects (%),[6],5%
same,Population Membrane Permeable-Phenotype (%),[6],1%
same,Population Mitochondria Different-Phenotype (%),[6],7%
same,Population Mitotic Cells (%),[6],50%
same,Population Pyknosed Nuclei (%),[6],3%
same,Population Tubulin-Different-Phenotype (%),[6],15%
same,Total Cell Count,[6],126
same,Population Apoptotic (%),[7],42%
same,Population Fragmented Nuclei (%),[7],19%
same,Population Membrane Permeable-Phenotype (%),[7],8%
same,Population Mitochondria Different-Phenotype (%),[7],23%
same,Population Mitotic Cells (%),[7],57%
same,Population Pyknosed Nuclei (%),[7],21%
same,Population Tubulin-Different-Phenotype (%),[7],16%
same,Total Cell Count,[7],241
same,Population Apoptotic (%),[8],44%
same,Population Fragmented Nuclei (%),[8],14%
same,Population Healthy Nuclei (%),[8],58%
same,Population Hoechst High Intensity Objects (%),[8],2%
same,Population Membrane Permeable-Phenotype (%),[8],25%
same,Population Mitochondria Different-Phenotype (%),[8],32%
same,Population Mitotic Cells (%),[8],55%
same,Population Normal (%),[8],97%
same,Population Pyknosed Nuclei (%),[8],26%
same,Population Tubulin-Different-Phenotype (%),[8],22%
same,Total Cell Count,[8],60
same,Population Apoptotic (%),[9],32%
same,Population Healthy Nuclei (%),[9],88%
same,Population Hoechst High Intensity Objects (%),[9],3%
same,Population Membrane Permeable-Phenotype (%),[9],2%
same,Population Mitochondria Different-Phenotype (%),[9],8%
same,Population Mitotic Cells (%),[9],68%
same,Population Normal (%),[9],96%
same,Population Pyknosed Nuclei (%),[9],6%
same,Population Tubulin-Different-Phenotype (%),[9],7%
same,Total Cell Count,[9],160
same,Population Apoptotic (%),[10],33%
same,Population Fragmented Nuclei (%),[10],4%
same,Population Healthy Nuclei (%),[10],92%
same,Population Hoechst High Intensity Objects (%),[10],4%
same,Population Membrane Permeable-Phenotype (%),[10],3%
same,Population Mitochondria Different-Phenotype (%),[10],10%
same,Population Mitotic Cells (%),[10],66%
same,Population Normal (%),[10],95%
same,Population Pyknosed Nuclei (%),[10],3%
same,Population Tubulin-Different-Phenotype (%),[10],14%
same,Total Cell Count,[10],122
same,Population Apoptotic (%),[11],55%
same,Population Fragmented Nuclei (%),[11],20%
same,Population Healthy Nuclei (%),[11],56%
same,Population Hoechst High Intensity Objects (%),[11],5%
same,Population Membrane Permeable-Phenotype (%),[11],10%
same,Population Mitochondria Different-Phenotype (%),[11],19%
same,Population Mitotic Cells (%),[11],44%
same,Population Normal (%),[11],94%
same,Population Pyknosed Nuclei (%),[11],22%
same,Population Tubulin-Different-Phenotype (%),[11],13%
same,Total Cell Count,[11],386
same,Population Apoptotic (%),[12],72%
same,Population Fragmented Nuclei (%),[12],17%
same,Population Healthy Nuclei (%),[12],69%
same,Population Hoechst High Intensity Objects (%),[12],6%
same,Population Membrane Permeable-Phenotype (%),[12],32%
same,Population Mitochondria Different-Phenotype (%),[12],32%
same,Population Mitotic Cells (%),[12],27%
same,Population Normal (%),[12],93%
same,Population Pyknosed Nuclei (%),[12],13%
same,Population Tubulin-Different-Phenotype (%),[12],35%
same,Total Cell Count,[12],93
